Assay results as given in ChEMBL document CHEMBL3297677, “A new 9-alkyladenine-cyclic methylglyoxal diadduct activates wt- and F508del-cystic fibrosis transmembrane conductance regulator (CFTR) in vitro and in vivo” (Eur J Med Chem, 2014).
pEC50: −log10 of the molar value. Values belong to the molecule of their own block, whether it stands above or below them. Calls of active or inactive are those of the source. No cut-off for these calls is given here.

How the values were obtained:
[1] = target: T1, Cystic fibrosis transmembrane conductance regulator (Homo sapiens, UniProt P13569); assay: Activation of wild-type CFTR (unknown origin) expressed in forskolin-stimulated CHO cells assessed as increase in iodide efflux at 100 uM by gamma counting; assay type: cell-based
Procedure, shortened: (§1)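 Iodide efflux with a robotic system. Cells were loaded at 37 °C for 30 min in Krebs' solution with 1 mM KI and Na¹²⁵I so the label reached equilibrium. The first three aliquots (t0–t2) in cold Krebs' buffer gave the baseline, and compound medium was used for t3–t8. Residual radioactivity was extracted with 0.1 M NaOH/0.1% SDS and gamma-counted. Relative rate = k_peak − k_basal (min⁻¹), expressed as % of maximal activation. EC50 came from nonlinear regression.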
Target sequence in this assay (P13569 whole entry, looked up): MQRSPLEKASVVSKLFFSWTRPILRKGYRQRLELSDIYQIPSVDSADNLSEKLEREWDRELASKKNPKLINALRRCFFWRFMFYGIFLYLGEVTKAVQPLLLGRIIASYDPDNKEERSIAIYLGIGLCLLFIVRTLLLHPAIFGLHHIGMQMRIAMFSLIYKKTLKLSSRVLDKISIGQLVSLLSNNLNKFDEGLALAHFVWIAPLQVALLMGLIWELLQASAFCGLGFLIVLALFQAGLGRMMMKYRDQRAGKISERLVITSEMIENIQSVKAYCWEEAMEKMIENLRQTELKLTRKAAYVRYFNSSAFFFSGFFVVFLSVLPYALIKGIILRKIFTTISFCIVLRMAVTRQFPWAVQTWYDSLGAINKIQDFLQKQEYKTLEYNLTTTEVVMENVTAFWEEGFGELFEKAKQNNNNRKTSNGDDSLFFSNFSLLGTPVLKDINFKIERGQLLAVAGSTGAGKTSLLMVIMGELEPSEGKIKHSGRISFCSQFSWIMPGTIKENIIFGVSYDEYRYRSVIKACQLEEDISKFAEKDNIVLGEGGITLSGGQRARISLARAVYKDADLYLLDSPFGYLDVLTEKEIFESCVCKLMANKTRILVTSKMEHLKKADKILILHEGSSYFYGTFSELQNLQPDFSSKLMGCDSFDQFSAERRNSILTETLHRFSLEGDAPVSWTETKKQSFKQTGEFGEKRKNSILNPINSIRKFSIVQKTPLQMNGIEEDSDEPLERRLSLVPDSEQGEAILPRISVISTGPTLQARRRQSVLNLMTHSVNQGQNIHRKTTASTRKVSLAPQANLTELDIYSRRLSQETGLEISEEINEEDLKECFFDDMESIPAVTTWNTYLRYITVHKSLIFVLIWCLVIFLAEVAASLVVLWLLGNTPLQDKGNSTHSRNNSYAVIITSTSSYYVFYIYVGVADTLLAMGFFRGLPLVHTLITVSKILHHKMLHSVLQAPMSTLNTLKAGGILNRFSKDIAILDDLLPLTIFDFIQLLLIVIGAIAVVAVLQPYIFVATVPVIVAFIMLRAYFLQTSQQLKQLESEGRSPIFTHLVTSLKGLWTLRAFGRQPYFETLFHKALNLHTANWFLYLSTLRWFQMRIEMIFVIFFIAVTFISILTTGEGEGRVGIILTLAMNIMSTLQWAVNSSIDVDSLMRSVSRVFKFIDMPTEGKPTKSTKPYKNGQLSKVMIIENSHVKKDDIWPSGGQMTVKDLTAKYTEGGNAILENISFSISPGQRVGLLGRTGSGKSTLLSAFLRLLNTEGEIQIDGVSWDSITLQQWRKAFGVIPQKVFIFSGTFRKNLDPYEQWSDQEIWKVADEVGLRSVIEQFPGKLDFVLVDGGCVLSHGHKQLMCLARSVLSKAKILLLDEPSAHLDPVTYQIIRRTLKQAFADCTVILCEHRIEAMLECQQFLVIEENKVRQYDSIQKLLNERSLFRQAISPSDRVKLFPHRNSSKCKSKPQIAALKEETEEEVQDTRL

[2] = target: T1, Cystic fibrosis transmembrane conductance regulator; assay: Activation of wild-type CFTR (unknown origin) expressed in forskolin-stimulated CHO cells assessed as increase in iodide efflux by gamma counting; assay type: cell-based; procedure, shortened: as §1
Target sequence in this assay (P13569 whole entry): as the sequence (P13569 whole entry, looked up) above

CHO = assay: Cytotoxicity against wild-type CFTR transfected CHO cells upto 300 uM after 24 hrs by MTT assay; assay type: cell-based, Cricetulus griseus; details: chinese hamster
Procedure, shortened: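 Wt-CFTR CHO cells were exposed for 24 h, and viability was read by MTT reduction to formazan. Controls were untreated cells and cells deprived of medium for 24 h.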

Rattus norvegicus [3] = assay: Potentiation of isprenaline-induced salivary secretion in male Wistar rat assessed as net weight of saliva secreted at 30 uM, sc followed by treatment with 1 mM cholinergic inhibitor atropine; assay type: functional, organism-based
Procedure, shortened: (§2)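 Male Wistar rats (250–300 g) were held supine. Basal secretion was blocked with atropine (1 mM). Saline containing 1 mM atropine plus compound (30 µM), isoprenaline (10 µM) or both was then injected subcutaneously into the cheek. Saliva was collected on paper pieces changed every 4 min and weighed. Secretion rate = saliva weight / collection time (min) / body weight (g).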

[4] = target: T1, Cystic fibrosis transmembrane conductance regulator; assay: Activation of CFTR in forskolin-stimulated human MM39 cells by DiSBAC2(3) dye based fluorescence analysis; assay type: cell-based
Procedure, shortened: (§3)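 Human tracheal gland MM39 cells were imaged cell by cell with the potential-sensitive oxonol probe DiSBAC2(3) (ex 535 nm, em 560 nm). Signal is Fx = (Ft − F0)/F0 × 100 relative to the time of stimulus addition. Histograms show the stable fluorescence variation, as mean ± SEM. The CFTR inhibitor CFTRinh-172 was used at 1 µM. Runs were done with or without forskolin.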
Target sequence in this assay (P13569 whole entry, looked up): as above

[5] = target: T1, Cystic fibrosis transmembrane conductance regulator; assay: Activation of CFTR in forskolin-stimulated human MM39 cells by DiSBAC2(3) dye based fluorescence analysis in presence of 1 uM CFTRinh-172; assay type: cell-based; procedure, shortened: as §3
Target sequence in this assay (P13569 whole entry, looked up): as above

[6] = target: T1, Cystic fibrosis transmembrane conductance regulator; assay: Activation of CFTR in human MM39 cells by DiSBAC2(3) dye based fluorescence analysis in presence of 1 uM CFTRinh-172; assay type: cell-based; procedure, shortened: as §3
Target sequence in this assay (P13569 whole entry, looked up): as above

Rattus norvegicus [7] = assay: Effect on salivary secretion in male Wistar rat assessed as net weight of saliva secreted at 30 uM, sc followed by treatment with 1 mM cholinergic inhibitor atropine; assay type: functional, organism-based; procedure, shortened: as §2
[8] = target: T1, Cystic fibrosis transmembrane conductance regulator; assay: Activation of CFTR in human MM39 cells by DiSBAC2(3) dye based fluorescence analysis; assay type: cell-based; procedure, shortened: as §3
Target sequence in this assay (P13569 whole entry, looked up): as above

[9] = target: Cystic fibrosis transmembrane conductance regulator (Homo sapiens, UniProt P13569, F508DEL); assay: (§4) Activation of CFTR F508 deletion mutant in forskolin-stimulated and miglustat-corrected human […] cells assessed as increase in iodide efflux by gamma counting; assay type: cell-based; procedure, shortened: as §1
[10] = tested on: Cystic fibrosis transmembrane conductance regulator (Homo sapiens), P13569 [F508del]; assay: as §4; assay type: cell-based; procedure, shortened: as §1
Sequence of Cystic fibrosis transmembrane conductance regulator (Homo sapiens), P13569 [F508del] (P13569 as listed by the source): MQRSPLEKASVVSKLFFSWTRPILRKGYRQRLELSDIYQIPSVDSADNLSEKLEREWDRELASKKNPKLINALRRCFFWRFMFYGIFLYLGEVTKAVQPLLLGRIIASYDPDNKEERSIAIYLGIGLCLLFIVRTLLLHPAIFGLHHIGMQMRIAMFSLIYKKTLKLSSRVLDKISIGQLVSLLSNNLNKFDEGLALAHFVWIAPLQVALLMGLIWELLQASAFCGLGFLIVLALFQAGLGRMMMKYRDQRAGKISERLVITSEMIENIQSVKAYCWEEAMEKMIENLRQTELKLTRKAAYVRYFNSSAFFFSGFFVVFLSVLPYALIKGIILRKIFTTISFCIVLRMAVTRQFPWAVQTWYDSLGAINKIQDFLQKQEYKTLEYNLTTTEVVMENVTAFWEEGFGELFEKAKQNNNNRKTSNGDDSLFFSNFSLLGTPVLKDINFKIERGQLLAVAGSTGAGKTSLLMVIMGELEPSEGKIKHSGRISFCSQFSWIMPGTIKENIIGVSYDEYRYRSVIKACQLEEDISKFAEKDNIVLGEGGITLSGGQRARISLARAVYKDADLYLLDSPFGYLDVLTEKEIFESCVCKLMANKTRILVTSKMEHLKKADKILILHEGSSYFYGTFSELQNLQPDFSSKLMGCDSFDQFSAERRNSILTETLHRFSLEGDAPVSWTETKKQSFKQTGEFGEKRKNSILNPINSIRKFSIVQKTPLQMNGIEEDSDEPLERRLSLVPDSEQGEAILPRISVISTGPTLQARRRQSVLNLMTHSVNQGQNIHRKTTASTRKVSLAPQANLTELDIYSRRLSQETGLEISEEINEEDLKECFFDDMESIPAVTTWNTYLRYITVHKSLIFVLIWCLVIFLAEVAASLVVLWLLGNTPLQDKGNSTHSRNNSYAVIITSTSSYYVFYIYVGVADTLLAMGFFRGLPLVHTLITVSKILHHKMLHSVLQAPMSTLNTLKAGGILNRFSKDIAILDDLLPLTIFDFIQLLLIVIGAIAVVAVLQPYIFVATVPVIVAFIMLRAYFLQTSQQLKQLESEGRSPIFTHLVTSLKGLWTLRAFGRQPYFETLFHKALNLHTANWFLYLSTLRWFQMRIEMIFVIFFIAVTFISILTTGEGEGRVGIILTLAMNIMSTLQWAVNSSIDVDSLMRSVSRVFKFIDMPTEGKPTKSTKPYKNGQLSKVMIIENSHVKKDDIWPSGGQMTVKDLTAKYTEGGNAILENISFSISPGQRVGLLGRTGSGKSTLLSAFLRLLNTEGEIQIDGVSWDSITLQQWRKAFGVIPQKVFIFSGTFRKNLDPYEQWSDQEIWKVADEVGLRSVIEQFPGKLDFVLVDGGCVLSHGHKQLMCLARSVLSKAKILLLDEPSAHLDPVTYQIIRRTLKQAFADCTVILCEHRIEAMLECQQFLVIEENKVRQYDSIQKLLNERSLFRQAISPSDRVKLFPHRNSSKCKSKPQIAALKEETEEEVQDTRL

Sequence of Cystic fibrosis transmembrane conductance regulator (Homo sapiens, UniProt P13569, F508DEL) (P13569 as listed by the source): as above

Structure (SMILES): C[C@]1(C(=O)O)N=C2c3ncn(Cc4ccccc4)c3N=CN2[C@](C)(O)[C@@H]1O
Activity [1]: inactive

Structure (SMILES): C#CCn1cnc2c1N=CN1C2=N[C@](C)(C(=O)O)[C@@H](O)[C@@]1(C)O
Activity [1]: inactive

Structure (SMILES): CC(C)n1cnc2c1N=CN1C2=N[C@](C)(C(=O)O)[C@@H](O)[C@@]1(C)O
Activity [1]: inactive

Structure (SMILES): C[C@]1(C(=O)O)N=C2c3ncn(CCCc4ccccc4)c3N=CN2[C@](C)(O)[C@@H]1O
Activity [1]: inactive

More lines, main results first:

Activity [1]: inactive
Structure (SMILES): C[C@]1(C(=O)O)N=C2c3ncn(CCCO)c3N=CN2[C@](C)(O)[C@@H]1O

Activity [1]: inactive
Structure (SMILES): CCn1cnc2c1N=CN1C2=N[C@](C)(C(=O)O)[C@@H](O)[C@@]1(C)O

Activity [1]: inactive
Structure (SMILES): CCCCn1cnc2c1N=CN1C2=N[C@](C)(C(=O)O)[C@@H](O)[C@@]1(C)O

pEC50 [2]: 5.12
Activity [1]: Active
Activity [4]: Active
Activity [5]: inactive
Activity [6]: inactive
Activity [8]: Active
pEC50 [9]: 3.98
Activity [10]: Dose-dependent effect
Structure (SMILES): C=CCn1cnc2c1N=CN1C2=N[C@](C)(C(=O)O)[C@@H](O)[C@@]1(C)O
Activity (CHO): Non-toxic
Activity (Rattus norvegicus [3]): Active
Activity (Rattus norvegicus [7]): inactive

pEC50 [2]: 5.68
Structure (SMILES): C=CCn1cnc2c1N=CN1C2=N[C@](C)(C(=O)O)[C@H](O)[C@]1(C)O

Activity [1]: inactive
Structure (SMILES): Cn1cnc2c1N=CN1C2=N[C@](C)(C(=O)O)[C@@H](O)[C@@]1(C)O
